# Activity calls are given as the source filed them. Unless noted, no stated cut-off is given here; in the data, active means inhibition above about 30%; inactive means the rest.
# Legend:
# [1] = SK-BR-3 cell growth inhibitors, pilot screen, 24 h, human (AID 572;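 active means viability at or below 10% of carrier control in both of two separate runs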;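 further: compound exposure lasted between 18 and 24 h rather than exactly 24 h; 100% = carrier-treated control wells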); conditions: SK-BR-3 viability, CellTiter-Glo luminescence, at 10 µM, stronger effect = lower value
# [2] = HUVEC growth inhibition – cell-based, human, primary screen (AID 575;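 active means viability at or below 30% in both replicate assays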;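 further: 100% = median of untreated cell wells with 0.1% DMSO on each plate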); conditions: HUVEC proliferation, CellTiter-Glo luminescence, 72 h; at 10 µM; stronger effect = lower value
# Outline: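 Timing: 72 h treatment at 37 °C; material: HUVEC primary cells; technique: CellTiter-Glo luminescence measuring cellular ATP; controls: vehicle and MePR control wells; measure: percent of median DMSO-control luminescence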
# [3] = growth inhibitors of H69AR lung tumor, primary screen, human, duplicate replicates (AID 580;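 active means viability at or under a set limit in both replicates, limit being median viability minus 3 SD, cut at about 48% in these data, passing the limit was not always enough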;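 further: 100% = mean luminescence of untreated wells and 0% = no signal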); conditions: H69AR lung tumor cells viability, ATP luminescence, 72 h; at 10 µM; stronger effect = lower value
# [4] = reversal of MRP1-mediated doxorubicin resistance, pilot screen, H69AR cells, doxorubicin co-treatment (AID 601;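 active means viability loss from added drug above about 55%, and viability with drug at most 40%, in both replicates, limit read from the data, passing the limit was not always enough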); conditions: CellTiter-Glo, 72 h, at 10 µM; for differential viability (reversal): stronger effect = higher value
# [5] = 384-well plate pilot, post-Golgi transport modulator project, inhibition of yeast transport mutant growth (AID 636; in the data active means inhibition above about 31%); conditions: absorbance 615 nm, about 18 h, stronger effect = higher value
# [6] = growth suppression of yeast trafficking mutant, preliminary HTS, modulators of trafficking downstream of Golgi apparatus project, 1536-format plate, OD 615 nm (AID 637); conditions: yeast transport mutant growth, absorbance 615 nm, 18 h; stronger effect = higher value
# [7] = H69AR cells + 2 uM doxorubicin, measured here: viability with 2 uM doxorubicin, stronger effect = lower value
# [8] = H69AR cells, compound alone cytotoxicity
Structure (SMILES),viability [1],viability [2],viability [3],differential viability (reversal) ([4]; H69AR cells + 2 uM doxorubicin),"viability [4, 7] [%]","viability [4, 8] [%]",inhibition [5],inhibition [6]
C[C@@H]1CCC[C@H](C)N1NC(=O)c1ccc(Cl)c(S(N)(=O)=O)c1,100% (inactive),88.5% (inactive),99.7% (inactive),7.9% (inactive),91.8,99.7,0.39% (inactive),-6.5% (inactive)
Cc1ccc(NC(=O)CC2C(=O)NC3CCCCC3N2C(=O)c2ccc(F)cc2)cc1C (stereo unspecified),108% (inactive),100% (inactive),101% (inactive),12.5% (inactive),88.5,101,-2.47% (inactive),3.11% (inactive)
COCCn1nnnc1SCC(=O)N1CCCCC1,63% (inactive),102% (inactive),99.4% (inactive),1.98% (inactive),97.4,99.4,-5.34% (inactive),4.18% (inactive)
O=C1c2ccccc2S(=O)(=O)N1Cc1nnc(-c2ccccc2Br)o1,88% (inactive),102% (inactive),95% (inactive),17% (inactive),78,95,-5.62% (inactive),0.32% (inactive)
Nc1nnc(SCc2cc3c(cc2Cl)OCO3)s1,118% (inactive),94.4% (inactive),99.7% (inactive),14.4% (inactive),85.2,99.7,-2.47% (inactive),-1.13% (inactive)
CCCC1(CCC)NC(=O)NC1=O,121% (inactive),94.7% (inactive),98.2% (inactive),0.09% (inactive),98.1,98.2,-0.26% (inactive),0.66% (inactive)
Cc1c(NC(=O)Cn2nc(C(=O)O)c3ccccc3c2=O)c(=O)n(-c2ccccc2)n1C,116% (inactive),102% (inactive),101% (inactive),0.425% (inactive),100,101,2.88% (inactive),-6.45% (inactive)
Cc1[nH]nc2c1C(=O)CCC2,105% (inactive),117% (inactive),101% (inactive),4.79% (inactive),96.3,101,0.68% (inactive),-0.18% (inactive)
CCn1cc(C2Nc3ccccc3C(=O)N2O)c(C)n1 (stereo unspecified),93% (inactive),126% (inactive),90% (inactive),-0.465% (inactive),90.5,90,-5.27% (inactive),-2.91% (inactive)
Cc1cc(NS(=O)(=O)Cc2ccccc2)cc(C)c1OCC(=O)N1CCOCC1,95% (inactive),92.1% (inactive),94.6% (inactive),20.2% (inactive),74.4,94.6,-0.52% (inactive),0% (inactive)
COC(=O)c1ccccc1NC(=O)CN1CCC(n2nnc3cc(F)ccc32)CC1,64% (inactive),94.9% (inactive),100% (inactive),10.3% (inactive),89.7,100,-6.16% (inactive),-1.27% (inactive)
CCCNC(=O)NC1C(NC(=O)NCCC)N(C)C(=O)N1C (stereo unspecified),86% (inactive),104% (inactive),105% (inactive),14.2% (inactive),90.7,105,-1.04% (inactive),-0.49% (inactive)
O=C(CN(c1ccc(F)cc1)S(=O)(=O)c1ccc2c(c1)OCCO2)Nc1cccnc1,77% (inactive),89.5% (inactive),100% (inactive),-0.85% (inactive),101,100,-8.77% (inactive),-3.82% (inactive)
COc1ccc(NC(=O)CSc2c(C)nn(-c3nnc(C)c(=O)[nH]3)c2C)cc1,101% (inactive),98.2% (inactive),113% (inactive),17% (inactive),95.5,113,-0.41% (inactive),-6.45% (inactive)
CCOC(=O)C(C#N)C(c1cccnc1)c1c(C)[nH][nH]c1=O (stereo unspecified),77% (inactive),107% (inactive),105% (inactive),9.4% (inactive),95.7,105,-7.43% (inactive),4% (inactive)
CCOCC(=O)Nc1c(C(=O)Nc2ccc(OC)cc2OC)oc2ccccc12,65.5% (inactive),50.9% (inactive),48% (active),-0.305% (inactive),48.3,48,-6.62% (inactive),-3.77% (inactive)
C1COC(NC(C2CC2)C2CC2)=N1,94% (inactive),77.3% (inactive),84.9% (inactive),5.27% (inactive),79.6,84.9,-1.3% (inactive),-5.17% (inactive)
Cc1ccc(OCCN2CCN(C(=O)CCC(=O)Nc3nnc(C)s3)CC2)cc1,88% (inactive),118% (inactive),88.6% (inactive),-3.2% (inactive),91.8,88.6,-7.03% (inactive),2.91% (inactive)
N#Cc1ccc(CSc2nnc(-c3cccs3)n2-c2ccccc2)cc1,78% (inactive),78% (inactive),78% (inactive),34.1% (inactive),44,78,-0.82% (inactive),-7.1% (inactive)

Structure (SMILES),viability [1],viability [2],viability [3],differential viability (reversal) ([4]; H69AR cells + 2 uM doxorubicin),"viability [4, 7] [%]","viability [4, 8] [%]",inhibition [5],inhibition [6]
CCOc1cc(C(=O)Nc2c3c(nn2C(C)(C)C)CS(=O)C3)cc(OCC)c1OCC (stereo unspecified),103% (inactive),96.7% (inactive),101% (inactive),7.14% (inactive),93.7,101,-1.04% (inactive),-7.54% (inactive)
O=C1OC(c2ccc(O)cc2)(c2ccc(O)cc2)c2ccccc21,83% (inactive),48.8% (inactive),102% (inactive),4.57% (inactive),97.7,102,-2.73% (inactive),8.67% (inactive)
Cc1ccc2c(c1C)NC(=O)C2(O)CC(=O)c1ccc2c(c1)OCO2 (stereo unspecified),88% (inactive),83.2% (inactive),88% (inactive),-5.94% (inactive),94,88,-1.1% (inactive),2.9% (inactive)
Oc1c(I)cc(I)c2cccnc12,61% (inactive),71.3% (inactive),84.6% (inactive),-6.25% (inactive),90.9,84.6,-2.73% (inactive),1% (inactive)
CN1CCN(C2=Nc3ccccc3Oc3ccc(Cl)cc32)CC1,80% (inactive),59.7% (inactive),73.6% (inactive),48.3% (inactive),25.3,73.6,-3.38% (inactive),-1.83% (inactive)
CC(C)NCC(O)COc1ccc(CCOCC2CC2)cc1 (stereo unspecified),102% (inactive),83.3% (inactive),95.8% (inactive),-14.9% (inactive),111,95.8,-0.91% (inactive),-5% (inactive)
COc1ccc(C2/C(=C(/O)c3ccccc3)C(=O)C(=O)N2c2ncccn2)cc1OC (stereo unspecified),105% (inactive),101% (inactive),108% (inactive),8.68% (inactive),99.1,108,-4.59% (inactive),-2.55% (inactive)
O=C(C1CCCO1)N1CCN(S(=O)(=O)c2ccccc2)CC1 (stereo unspecified),79% (inactive),98.1% (inactive),99.1% (inactive),-6.22% (inactive),105,99.1,-6.3% (inactive),3.27% (inactive)
COc1ccc(C/C(O)=C(\C#N)c2nc3ccccc3s2)cc1,86% (inactive),48.8% (inactive),83.1% (inactive),-8.21% (inactive),91.3,83.1,-2.93% (inactive),0.36% (inactive)
Cc1ccc(Nc2nc(N)nc(CN3CCN(Cc4ccc5c(c4)OCO5)CC3)n2)cc1,93% (inactive),106% (inactive),82.2% (inactive),2.44% (inactive),79.7,82.2,-8.27% (inactive),-4.91% (inactive)
CC(C)(C)C(=O)OCC1OC(n2cnc(C(N)=O)n2)C(O)C1O (stereo unspecified),89% (inactive),99.1% (inactive),96.1% (inactive),1.56% (inactive),94.5,96.1,-8.22% (inactive),-2.36% (inactive)
C=CCn1c(SCC(=O)Nc2ccc3c(c2)OCO3)nc2ccccc2c1=O,73% (inactive),83.9% (inactive),84.2% (inactive),2.04% (inactive),82.1,84.2,-3.84% (inactive),-1.27% (inactive)
C[C@]12C=CC(=O)C=C1CC[C@@H]1[C@@H]2[C@@H](O)C[C@@]2(C)[C@H]1CC[C@]2(O)C(=O)COC(=O)CCC(=O)O,112% (inactive),80.3% (inactive),84.4% (inactive),2.96% (inactive),81.4,84.4,1.95% (inactive),1.33% (inactive)
Cn1c(=O)c2c(nc(NCCNC(=O)c3ccco3)n2Cc2ccccc2Cl)n(C)c1=O,80% (inactive),112% (inactive),72.5% (inactive),5.75% (inactive),66.7,72.5,-7.57% (inactive),-4.36% (inactive)
COc1cc(C2Oc3cc(C4Oc5cc(O)cc(O)c5C(=O)C4O)ccc3OC2CO)ccc1O (stereo unspecified),106% (inactive),85.7% (inactive),97.4% (inactive),4.15% (inactive),93.2,97.4,1.3% (inactive),-3.5% (inactive)
COCCNC(=O)C(c1cccs1)N(C(=O)Cn1nnc2ccccc21)c1ccccc1 (stereo unspecified),97% (inactive),107% (inactive),97.2% (inactive),3.17% (inactive),94,97.2,-2.34% (inactive),-5.9% (inactive)
CCCCCc1c(C)nc(SCC(=O)O)[nH]c1=O,108% (inactive),108% (inactive),111% (inactive),14% (inactive),97.1,111,1.23% (inactive),-3.39% (inactive)
Cc1ccc(Cn2ccc(NC(=O)c3cc(-c4cccs4)on3)n2)cc1,96% (inactive),48.7% (inactive),82.9% (inactive),0.115% (inactive),82.8,82.9,-2.6% (inactive),-2.46% (inactive)
